Where two headings read alike, the source gives them in different places. A value given as a limit tells only on which side of the number the result lay.

Data set [1] is described as follows: Concentration-response cell viability assay, Vero E6 cells. In kind it is cell-based, African green monkey. As to conditions: African green monkey, noninfected, CC50, Vero E6 cells.
Data set [2] deals with SARS-CoV-2. In kind it is cell-based. As to conditions: Vero E6 cells, 46 to 50 h.
The test system of data set [3] is SARS-CoV-2. In kind it is cell-based.
The subject of data set [4] is SARS-CoV-2. In kind it is cell-based. The source holds these as a separate data set.
In a further data set the test system is Vero E6 cells. The data set can be described thus: Concentration-response cell viability assay, Vero E6 cells. In kind it is cell-based, African green monkey. As to conditions: noninfected.
For the next data set, the system named is Huh7.5 cells. The data set can be described thus: Concentration-response cell viability assay, Huh7.5 cells. In kind it is cell-based, human. As to conditions: noninfected. The method, boiled down:
(§1)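 Huh7.5 hepatoma cells in DMEM/10% heat-inactivated FBS with penicillin/streptomycin, plated at 9,000 cells/well. The following day, noninfected cultures received test compound dilution series (DMSO-dissolved) or DMSO alone. Incubation was 70–74 h, then CellTiter 96 Aqueous One reagent for 1–3 h at 37°C, 5% CO₂, and absorbance at 492 nm. Each concentration had 2–4 replicate wells, normalised to the mean of 12 untreated control wells on each plate.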

The next data set relates to A549-hACE2 cells. The data set can be described thus: Concentration-response cell viability assay, A549-hACE2 cells. In kind it is cell-based, human. As to conditions: noninfected.
Data set [5] concerns SARS-CoV-2. The data set can be described thus: Short-term assay for interactions of PIs and remdesivir, Vero E6 cells. As to conditions: for interaction with remdesivir (method of Chou and Talalay, CompuSyn): Vero E6 and A549-hACE2 data sets; for residual infectivity: Vero E6, treatment condition 3. In kind it is cell-based.
The test system of data set [6] is SARS-CoV-2. In kind it is cell-based. As to conditions: Vero E6.
The test system of data set [7] is SARS-CoV-2. In kind it is cell-based. As to conditions: A549-hACE2.
Data set [8] is described as follows: Concentration-response cell viability assay, Huh7.5 cells. In kind it is cell-based, human. As to conditions: human, noninfected. A digest of the protocol: as §1
The nature of data set [9]: Concentration-response cell viability assay, A549-hACE2 cells. In kind it is cell-based, human. As to conditions: human, noninfected.
Data set [10] deals with SARS-CoV-2. As to conditions: cited from earlier work.
For data set [11] the following is noted: rats; single oral administration; cited from earlier work.
The conditions of data set [12]: clinical phase 1 trials; cited from earlier work.
[13] abbreviates: A549-hACE2 cells, […], 46 to 50 h.
Setting [14] is: Severe acute respiratory syndrome coronavirus 2, Huh7.5.
[15] abbreviates: Severe acute respiratory syndrome coronavirus 2.

By CC50 is commonly meant the concentration that lowers cell viability or growth by half. Read a high CC50 as lower toxicity to the cells. Molecule `CCC[C@H](NC(=O)[C@@H]1[C@H]2CCC[C@H]2CN1C(=O)[C@@H](NC(=O)[C@@H](NC(=O)c1cnccn1)C1CCCCC1)C(C)(C)C)C(=O)C(=O)NC1CC1` [Telaprevir, telaprevir] returned a CC50 in data set [1] of over 432 µM.
The term EC50 denotes the midpoint of the concentration-response curve. As for `C=C[C@@H]1C[C@]1(NC(=O)[C@@H]1C[C@@H]2CN1C(=O)[C@H](C(C)(C)C)NC(=O)O[C@@H]1C[C@H]1CCCCCc1nc3ccc(OC)cc3nc1O2)C(=O)NS(=O)(=O)C1CC1.O` [Grazoprevir, grazoprevir], the EC50 turned out to be 42 µM in the data set with SARS-CoV-2 [2]; 20 µM with SARS-CoV-2 [3] (Huh7.5 cells, […], 70 to 74 h); 26 µM with SARS-CoV-2 [4] (setting [13]). The CC50 amounted to 239 µM in the data set with Vero E6 cells, 133 µM with Huh7.5 cells and 125 µM in the data set with A549-hACE2 cells. Also, in the data set on SARS-CoV-2 [5], the “interaction with remdesivir (method of Chou and Talalay, CompuSyn)” value (from here on “interaction with remdesivir”) is “primarily synergistic”. The molecule further displayed an infected culture cells with SARS-CoV-2 [6] (1-fold EC50 PI, […]) of 90%. For the same molecule, the “effect on viral spread (viral RNA titers)” value (from here on “effect on viral spread”) with SARS-CoV-2 [7] (1-fold EC50 PI singly) is listed as “no to little effect”.
Consider `C=C[C@@H]1C[C@]1(NC(=O)[C@@H]1C[C@@H](Oc2ncc(OC)c3ccc(Cl)cc23)CN1C(=O)[C@@H](NC(=O)OC(C)(C)C)C(C)(C)C)C(=O)NS(=O)(=O)C1CC1` [Asunaprevir, asunaprevir], for which it took 263 µM to reach half-maximal cytotoxicity in data set [1] (CC50).
Consider `CC(C)(C)NC(=O)N[C@H](C(=O)N1C[C@H]2[C@@H]([C@H]1C(=O)NC(CC1CCC1)C(=O)C(N)=O)C2(C)C)C(C)(C)C` (stereo partly shown) [Boceprevir, boceprevir], for which the EC50 with SARS-CoV-2 [2] worked out at 44 µM; in the data set on SARS-CoV-2 [3] (setting [14]) it was 42 µM; with SARS-CoV-2 [4] (setting [15]), 20 µM. Moreover, the values for the CC50 in data set [1], in data set [8] and in data set [9] were over 1210 µM, 701 µM and over 1210 µM, respectively. In addition, the residual infectivity in the data set with SARS-CoV-2 [5] (17.4 μM boceprevir singly) is on record as 79%. Moreover, the “interaction with remdesivir” value with SARS-CoV-2 [5] is recorded as “primarily antagonistic”. Besides, the “viral RNA titers in supernatant” value in the data set with SARS-CoV-2 [6] (3-fold EC50 boceprevir) and with SARS-CoV-2 [6] (5-fold EC50 boceprevir) was “decreased to values around the lower limit of quantification” throughout. Besides, the “viral suppression (immunostaining)” value with SARS-CoV-2 [6] (3-fold EC50 boceprevir, […], follow-up 9 days) is listed as “sustained viral suppression”; in the data set on SARS-CoV-2 [6] (5-fold EC50 boceprevir, […], follow-up 17 days), “sustained viral suppression”. The “effect on viral spread” value was “minor impact” in the data set with SARS-CoV-2 [7] (1- to 5-fold EC50 boceprevir); “no to little effect” in the data set with SARS-CoV-2 [7] (1-fold EC50 PI singly); “viral suppression” in the data set on SARS-CoV-2 [7] (8-fold EC50 boceprevir, observation period 13 days).
For `CCCC[C@H](NC(=O)[C@@H]1[C@@H]2[C@H](CN1C(=O)[C@@H](NC(=O)NC1(CS(=O)(=O)C(C)(C)C)CCCCC1)C(C)(C)C)C2(C)C)C(=O)C(=O)NC1CC1` [Narlaprevir, narlaprevir], the EC50 in the data set on SARS-CoV-2 [2] was 37 µM. This molecule also yielded a CC50 in [1] of 269 µM. For the same molecule, the “interaction with remdesivir” value with SARS-CoV-2 [5] was “primarily antagonistic”.
With `CC(C)(C)[C@@H]1NC(=O)O[C@@H]2CCC[C@H]2OC/C=C/C(F)(F)c2nc3ccccc3nc2O[C@@H]2C[C@@H](C(=O)N[C@]3(C(=O)NS(=O)(=O)C4(C)CC4)C[C@H]3C(F)F)N(C2)C1=O` [Glecaprevir, glecaprevir], the EC50 with SARS-CoV-2 [4] (setting [15]) is over 94 µM. Moreover, the CC50 (in the data set with Vero E6 cells; in data set [9]) was over 268 µM each time.
Molecule `CC(C)(C)OC(=O)N[C@H]1CCCCC/C=C\[C@@H]2C[C@@]2(C(=O)NS(=O)(=O)C2CC2)NC(=O)[C@@H]2C[C@@H](OC(=O)N3Cc4cccc(F)c4C3)CN2C1=O` [Danoprevir, danoprevir] gave a CC50 in the data set with Vero E6 cells of over 243 µM.
`CCC(CC)COC(=O)[C@H](C)N[P@](=O)(OC[C@H]1O[C@@](C#N)(c2ccc3c(N)ncnn23)[C@H](O)[C@@H]1O)Oc1ccccc1` [Remdesivir, remdesivir] showed an EC50 with SARS-CoV-2 [4] (setting [15]) of 0.1 µM. For the same molecule, the figures for the residual infectivity with SARS-CoV-2 [5] (0.6 μM remdesivir singly) and with SARS-CoV-2 [5] (1.7 μM remdesivir singly) were 83% and 47%, respectively.
As to voxilaprevir, the EC50 with SARS-CoV-2 [2] is over 27 µM; in the data set with SARS-CoV-2 [4] (setting [13]), 10 µM; in the data set with SARS-CoV-2 [10] (A549-hACE2 cell line), over 10 µM. Further, the results for the CC50 in the data set with Vero E6 cells and in the data set on A549-hACE2 cells were 72 µM and 81 µM, respectively.
As to `COc1ccc2c(O[C@@H]3C[C@H]4C(=O)N[C@]5(C(=O)NS(=O)(=O)C6CC6)C[C@H]5/C=C\CCCCN(C)C(=O)[C@@H]4C3)cc(-c3nc(C(C)C)cs3)nc2c1C` [Simeprevir, simeprevir], the results for the EC50 in the data set on SARS-CoV-2 [3] (setting [14]), in the data set with SARS-CoV-2 [4] (setting [15]) and in the data set on SARS-CoV-2 [10] (human lung cells) were 14 µM, 9 µM and 1 µM, respectively. In addition, the CC50 was 59 µM in data set [1], 33 µM in data set [8] and 56 µM in [9]. Moreover, the residual infectivity in the data set with SARS-CoV-2 [5] (11.1 μM simeprevir singly) is 100%. In the data set with SARS-CoV-2 [7] (1-fold EC50 PI singly), the “effect on viral spread” value is “no to little effect”. Further, the “concentration in the intestine relative to plasma” value in [11] is “up to 128 fold”. Moreover, in data set [11], the “concentrations in other tissues relative to plasma” value is on record as “roughly equal to plasma concentrations”.
With `CC[C@@H]1C[C@]1(NC(=O)[C@@H]1C[C@@H]2CN1C(=O)[C@H](C(C)(C)C)NC(=O)OCC(C)(C)CCCCc1cccc3c1CN(C3)C(=O)O2)C(=O)NS(=O)(=O)C1CC1` [Vaniprevir, vaniprevir], the CC50 in the data set with Vero E6 cells turned out to be 171 µM.
Molecule `Cc1cnc(C(=O)N[C@H]2CCCCC/C=C\[C@@H]3C[C@@]3(C(=O)NS(=O)(=O)C3CC3)NC(=O)[C@@H]3C[C@@H](Oc4nc5ccccc5c5ccccc45)CN3C2=O)cn1` [Paritaprevir, paritaprevir] gave a CC50 in the data set on Vero E6 cells of 123 µM. For the same molecule, in the data set with SARS-CoV-2 [5], the “interaction with remdesivir” value is on record as “primarily synergistic”.
Molecule `CCCCCOc1ccc(NC(=S)NC(=O)c2cccnc2)cc1C(F)(F)F` [ACH-806] showed a concentration giving a half-maximal response (EC50) with SARS-CoV-2 [2] of 46 µM. For the same molecule, the CC50 in the data set on Vero E6 cells was over 429 µM. Further, the “adverse finding that halted development” value in [12] is reported as “reversible nephrotoxicity”.
In data set [1], `COc1ccc2c(O[C@@H]3C[C@H]4C(=O)N[C@]5(C(=O)NS(=O)(=O)C6CC6)C[C@H]5/C=C\CCCCC[C@H](CC(=O)N5CCCC(F)(F)C5)C(=O)N4C3)cc(-c3nc(C(C)C)cs3)nc2c1C` [Deldeprevir, deldeprevir] gave a CC50 of 56 µM.

The values are drawn from article PMC8370243 (Antimicrobial Agents and Chemotherapy, 2021).
